Measured values from ChEMBL document CHEMBL3272186, “Synthesis of new cyclic nucleotides and their differential stimulatory effects on thyroid function in mice” (J Med Chem, 1976).

Tests used:
Mus musculus [1] = test: Induction of radioiodine secretion from 14 days iodine-poor diet fed mouse thyroid assessed as blood [125I] level at 60 mg/kg, iv after 2 hrs pretreated with 10 ug L-thyroxine and [125-I] relative to control by McKenzie Bioassay; format: functional, Thyroid gland
Mus musculus [2] = test: Induction of radioiodine secretion from 14 days iodine-poor diet fed mouse thyroid assessed as blood [125I] level at 30 mg/kg, iv after 2 hrs pretreated with 10 ug L-thyroxine and [125-I] relative to control by McKenzie Bioassay; format: functional, Thyroid gland
Procedure, shortened: (§1)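 Weanling female mice (14–16 g) fed an iodine-poor diet for 14 days, then given 10 μg L-thyroxine sc and 6–8 μCi 125I ip, with L-thyroxine (1 mg/l) in drinking water for 3 days. On day 4, cyclic nucleotides were given into the tail vein as sodium salts in aqueous solution, pH 7.4. Orbital-sinus blood was sampled at 0 and 2 h and γ-counted. Result is cpm(2 h)/cpm(0 h) × 100; mean of about six animals per dose.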

Mus musculus [3] = test: Induction of radioiodine secretion from 14 days iodine-poor diet fed mouse thyroid assessed as blood [125I] level at 15 mg/kg, iv after 2 hrs pretreated with 10 ug L-thyroxine and [125-I] relative to control by McKenzie Bioassay; format: functional, Thyroid gland; procedure, shortened: as §1
Mus musculus [4] = test: Induction of radioiodine secretion from 14 days iodine-poor diet fed mouse thyroid assessed as blood [125I] level at 6 mg/kg, iv after 2 hrs pretreated with 10 ug L-thyroxine and [125-I] relative to control by McKenzie Bioassay; format: functional, Thyroid gland; procedure, shortened: as §1
[5] = Stability of the compound assessed as hydrolysis in presence of phosphodiesterase; format: ADME
[6] = Toxicity in iv dosed mouse; format: organism-based; details: in vivo
Procedure, shortened: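 Female mice (14–16 g, post-weaning) kept 14 days on an iodine-poor diet. They were then given 10 μg L-thyroxine sc and 6–8 μCi 125I ip, followed by L-thyroxine 1 mg/l in drinking water for 3 days. On day 4, cyclic nucleotides were injected into the tail vein as sodium salts in aqueous solution, pH 7.4, at 6–60 mg/kg. Deaths were recorded per dose group of about six animals.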

Mus musculus [7] = test: Induction of serum thyroxine level in Swiss mouse measured per 100 ml at 1 mg, iv after 1 hr by radioimmunoassay (reference value: 4.20 +/- 0.25 to 6.06 +/- 0.36 ug); format: functional
Mus musculus [8] = test: Induction of radioiodine secretion from 14 days iodine-poor diet fed mouse thyroid assessed as blood [125I] level at 45 mg/kg, iv after 2 hrs pretreated with 10 ug L-thyroxine and [125-I] relative to control by McKenzie Bioassay; format: functional, Thyroid gland; procedure, shortened: as §1
Mus musculus [9] = test: Induction of serum thyroxine level in Swiss mouse measured per 100 ml at 1 mg, iv after 2 hrs by radioimmunoassay (reference value: 4.20 +/- 0.25 to 6.06 +/- 0.36 ug); format: functional

Structure (SMILES)	Activity (Mus musculus [1]) [%]	Activity (Mus musculus [2]) [%]	Activity (Mus musculus [3]) [%]	Activity (Mus musculus [4]) [%]	Stability [5]	LD50 [6] [mg/kg]	serum T4 (Mus musculus [7]) [µg/dL]	Activity (Mus musculus [8]) [%]	serum T4 (Mus musculus [9]) [µg/dL]
Nc1ncnc2c1nc(Br)n2[C@@H]1O[C@@H]2COP(=O)([O-])O[C@H]2[C@H]1O.[Na+]	488	331	284	248					
CCCC(=O)Nc1ncnc2c1ncn2[C@@H]1O[C@@H]2COP(=O)([O-])O[C@H]2[C@H]1OC(=O)CCC.[Na+]	245	136			Stable	> 200	5.15		
CCCC(=O)Nc1ncnc2c1nc(SCc1ccccc1)n2[C@@H]1O[C@@H]2COP(=O)([O-])O[C@H]2[C@H]1OC(=O)CCC.[Na+]	123	141	170	116					
CCCC(=O)Nc1ncnc2c1nc(SC)n2[C@@H]1O[C@@H]2COP(=O)([O-])O[C@H]2[C@H]1OC(=O)CCC.[Na+]	174	125	150			> 200			
CCCC(=O)O[C@@H]1[C@@H]2OP(=O)([O-])OC[C@H]2O[C@H]1n1c(SC)nc2c(N)ncnc21.[Na+]		156				> 200		110	
CCCC(=O)Nc1ncnc2c1nc(N)n2[C@@H]1O[C@@H]2COP(=O)([O-])O[C@H]2[C@H]1OC(=O)CCC.[Na+]	164	146				> 200			
Nc1ncnc2c1nc(SCc1ccccc1)n2[C@@H]1O[C@@H]2COP(=O)([O-])O[C@H]2[C@H]1O.[Na+]		195	183	135					
CSc1nc2c(N)ncnc2n1[C@@H]1O[C@@H]2COP(=O)([O-])O[C@H]2[C@H]1O.[Na+]		804	645	492			6.32		6.47
Nc1ncnc2c1nc(N)n2[C@@H]1O[C@@H]2COP(=O)([O-])O[C@H]2[C@H]1O.[Na+]		607	663	226			6.84	818	
CCCC(=O)Nc1ncnc2c1nc(S)n2[C@@H]1O[C@@H]2COP(=O)([O-])O[C@H]2[C@H]1O.[Na+]	630	342	139			> 200			
[N-]=[N+]=Nc1nc2c(N)ncnc2n1[C@@H]1O[C@@H]2COP(=O)([O-])O[C@H]2[C@H]1O.[Na+]		633	594	227			6.19		
CCCC(=O)Nc1ncnc2c1nc(O)n2[C@@H]1O[C@@H]2COP(=O)([O-])O[C@H]2[C@H]1OC(=O)CCC.[Na+]	582	500	184			> 200	5.58		
CCCC(=O)Nc1ncnc2c1nc(SC)n2[C@@H]1O[C@@H]2COP(=O)([O-])O[C@H]2[C@H]1O.[Na+]	533	204	121			> 200			
CCCC(=O)Nc1ncnc2c1nc(S)n2[C@@H]1O[C@@H]2COP(=O)([O-])O[C@H]2[C@H]1OC(=O)CCC.[Na+]	238	177	154			> 200	4.3		
CCCC(=O)Nc1ncnc2c1nc(SCc1ccccc1)n2[C@@H]1O[C@@H]2COP(=O)([O-])O[C@H]2[C@H]1O.[Na+]	197	122	146			> 200			
CCCC(=O)O[C@@H]1[C@@H]2OP(=O)([O-])OC[C@H]2O[C@H]1n1c(S)nc2c(N)ncnc21.[Na+]	190	153	155			> 200			
Nc1ncnc2c1nc(S)n2[C@@H]1O[C@@H]2COP(=O)([O-])O[C@H]2[C@H]1O.[Na+]				136					
Nc1ncnc2c1nc(O)n2[C@@H]1O[C@@H]2COP(=O)([O-])O[C@H]2[C@H]1O.[Na+]			114						
CSc1nc2c(N)ncnc2n1[C@@H]1O[C@H](COP(=O)(O)O)[C@@H](O)[C@H]1O		112					4.44		4.78
[Cl-].[Na+] [SODIUM CHLORIDE]							6		5.83
